ChEMBL document CHEMBL5260843 (J Med Chem, 2019)
Each block holds one molecule with its values, some of them ahead of it. Activity calls are given as the source filed them. The calls are words filed in the database; no cut-off is given here.

How the values were obtained:
[1] = molecular target: T1, DCN1-like protein 1/NEDD8-conjugating enzyme Ubc12 (Homo sapiens, UniProt Q96GG9); assay: Inhibition of GST-tagged DCN1 PONY domain (unknown origin)/human N-terminal acetylated UBC12 (1 to 12 residues) protein-protein interaction incubated for 1 hr by HTRF analysis; type: protein assay
Cullin-1 (Homo sapiens) [2] = molecular target: Cullin-1 (Homo sapiens) (UniProt Q13616); assay: Inhibition of cullin1 neddylation in UBC/DCN1 overactivated human MGC-803 cells at 1 uM incubated for 24 hrs by Western blot analysis; type: cell-based
How it was run: (§1)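 Cells in 6-well plates were exposed to compound for 24 h. MGC-803 were grown in DMEM and KYSE70 in RPMI 1640, both with 10% FBS at 37 °C and 5% CO2. Lysates were made in RIPA with protease inhibitors and quantified by BCA. 30 μg protein was run on 8% SDS-PAGE and blotted to nitrocellulose. Primary antibodies were applied overnight at 4 °C, then HRP secondaries, with ECL and film detection. GAPDH was the loading control. Run three times.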

Cullin-4A (Homo sapiens) [3] = molecular target: Cullin-4A (Homo sapiens) (UniProt Q13619); assay: Inhibition of cullin4A neddylation in UBC/DCN1 overactivated human MGC-803 cells at 1 uM incubated for 24 hrs by Western blot analysis; type: cell-based; how it was run: as §1
Cullin-4B (Homo sapiens) [4] = molecular target: Cullin-4B (Homo sapiens) (UniProt Q13620); assay: Inhibition of cullin4B neddylation in UBC/DCN1 overactivated human MGC-803 cells at 1 uM incubated for 24 hrs by Western blot analysis; type: cell-based; how it was run: as §1
MGC-803 [5] = assay: Inhibition of cullin3 neddylation in UBC/DCN1 overactivated human MGC-803 cells at 1 uM incubated for 24 hrs by Western blot analysis; type: cell-based; how it was run: as §1
Cullin-5 (Homo sapiens) [6] = molecular target: T2, Cullin-5 (Homo sapiens) (UniProt Q93034); assay: Inhibition of cullin5 neddylation in UBC/DCN1 overactivated human MGC-803 cells at 1 uM incubated for 24 hrs by Western blot analysis; type: cell-based; how it was run: as §1
T2 sequence (whole entry): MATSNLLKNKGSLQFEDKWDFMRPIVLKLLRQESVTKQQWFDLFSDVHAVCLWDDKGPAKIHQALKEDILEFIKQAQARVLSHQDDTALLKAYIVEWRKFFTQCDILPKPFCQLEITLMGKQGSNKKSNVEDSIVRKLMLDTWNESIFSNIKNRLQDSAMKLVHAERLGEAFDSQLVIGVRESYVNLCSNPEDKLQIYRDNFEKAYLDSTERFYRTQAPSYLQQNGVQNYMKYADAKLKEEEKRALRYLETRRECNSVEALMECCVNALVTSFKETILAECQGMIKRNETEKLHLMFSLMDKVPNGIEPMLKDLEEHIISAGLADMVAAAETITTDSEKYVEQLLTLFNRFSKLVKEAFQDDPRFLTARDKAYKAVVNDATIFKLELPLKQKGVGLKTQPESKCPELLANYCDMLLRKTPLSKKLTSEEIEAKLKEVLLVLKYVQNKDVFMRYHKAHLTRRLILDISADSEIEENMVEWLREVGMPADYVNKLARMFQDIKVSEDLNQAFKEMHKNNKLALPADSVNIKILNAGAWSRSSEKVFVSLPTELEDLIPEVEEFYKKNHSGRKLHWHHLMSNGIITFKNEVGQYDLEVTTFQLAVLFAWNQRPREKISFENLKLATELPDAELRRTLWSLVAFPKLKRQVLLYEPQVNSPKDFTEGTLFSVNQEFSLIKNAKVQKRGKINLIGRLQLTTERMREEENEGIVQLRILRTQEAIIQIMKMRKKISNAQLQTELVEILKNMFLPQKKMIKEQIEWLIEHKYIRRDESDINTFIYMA

MGC-803 [7] = assay: Induction of p27 accumulation in human MGC-803 cells 0.03 to 3 uM incubated for 24 hrs by Western blot analysis; type: functional, cell-based; conditions: dose 0.03-3 µM; how it was run: as §1
MGC-803 [8] = assay: Induction of NRF2 accumulation in human MGC-803 cells 0.03 to 3 uM incubated for 24 hrs by Western blot analysis; type: functional, cell-based; conditions: dose 0.03-3 µM; how it was run: as §1
MGC-803 [9] = assay: Inhibition of cullin2 neddylation in UBC/DCN1 overactivated human MGC-803 cells at 1 uM incubated for 24 hrs by Western blot analysis; type: cell-based; how it was run: as §1
MGC-803 [10] = assay: Induction of p21 accumulation in human MGC-803 cells 0.03 to 3 uM incubated for 24 hrs by Western blot analysis; type: functional, cell-based; conditions: dose 0.03-3 µM; how it was run: as §1
MGC-803 [11] = assay: Induction of ROS generation in human MGC-803 cells at 3 uM incubated for 24 hrs by DCFH-DA staining based flow cytometry analysis (reference value: 2%); type: functional
[12] = molecular target: T1, DCN1-like protein 1/NEDD8-conjugating enzyme Ubc12; assay: Inhibition of biotinylated DCN1 PONY domain (unknown origin)/human N-terminal acetylated UBC12 (1 to 12 residues) protein-protein interaction incubated for 1 hr by TR-FRET analysis; type: protein assay
MGC-803 [13] = assay: Induction of ROS generation in human MGC-803 cells at 1 uM incubated for 24 hrs by DCFH-DA staining based flow cytometry analysis (reference value: 2%); type: functional
MGC-803 [14] = assay: Induction of ROS generation in human MGC-803 cells at 0.3 uM incubated for 24 hrs by DCFH-DA staining based flow cytometry analysis (reference value: 2%); type: functional
MGC-803 [15] = assay: Inhibition of cullin2 neddylation in UBC/DCN1 overactivated human MGC-803 cells at 0.3 to 10 uM incubated for 24 hrs by Western blot analysis; type: cell-based; conditions: dose 0.3-10 µM; how it was run: as §1
Cullin-5 (Homo sapiens) [16] = molecular target: T2, Cullin-5 (Homo sapiens); assay: Inhibition of cullin5 neddylation in UBC/DCN1 overactivated human MGC-803 cells at 0.3 to 10 uM incubated for 24 hrs by Western blot analysis; type: cell-based; conditions: dose 0.3-10 µM; how it was run: as §1
MGC-803 [17] = assay: Inhibition of cullin3 neddylation in UBC/DCN1 overactivated human MGC-803 cells incubated for 24 hrs by Western blot analysis; type: cell-based; how it was run: as §1
MGC-803 [18] = assay: Induction of ROS generation in human MGC-803 cells at 0.3 uM incubated for 24 hrs by DCFH-DA staining based flow cytometry analysis (reference value: 1.2%); type: functional
Cullin-1 (Homo sapiens) [19] = molecular target: Cullin-1 (Homo sapiens) (UniProt Q13616); assay: Inhibition of cullin1 neddylation in UBC/DCN1 overactivated human MGC-803 cells at 0.3 to 10 uM incubated for 24 hrs by Western blot analysis; type: cell-based; conditions: dose 0.3-10 µM; how it was run: as §1
MGC-803 [20] = assay: Induction of ROS generation in human MGC-803 cells at 1 uM incubated for 24 hrs by DCFH-DA staining based flow cytometry analysis (reference value: 1.2%); type: functional
MGC-803 [21] = assay: Induction of NRF2 accumulation in human MGC-803 cells 0.01 to 10 uM incubated for 24 hrs by Western blot analysis; type: functional, cell-based; conditions: dose 0.01-10 µM; how it was run: as §1
MGC-803 [22] = assay: Induction of ROS generation in human MGC-803 cells at 3 uM incubated for 24 hrs by DCFH-DA staining based flow cytometry analysis (reference value: 1.2%); type: functional
Cullin-4B (Homo sapiens) [23] = molecular target: Cullin-4B (Homo sapiens) (UniProt Q13620); assay: Inhibition of cullin4B neddylation in UBC/DCN1 overactivated human MGC-803 cells at 0.3 to 10 uM incubated for 24 hrs by Western blot analysis; type: cell-based; conditions: dose 0.3-10 µM; how it was run: as §1
Cullin-4A (Homo sapiens) [24] = molecular target: Cullin-4A (Homo sapiens) (UniProt Q13619); assay: Inhibition of cullin4A neddylation in UBC/DCN1 overactivated human MGC-803 cells at 0.3 to 10 uM incubated for 24 hrs by Western blot analysis; type: cell-based; conditions: dose 0.3-10 µM; how it was run: as §1

T1 sequence (Q96GG9 whole entry, the tested form may be a part): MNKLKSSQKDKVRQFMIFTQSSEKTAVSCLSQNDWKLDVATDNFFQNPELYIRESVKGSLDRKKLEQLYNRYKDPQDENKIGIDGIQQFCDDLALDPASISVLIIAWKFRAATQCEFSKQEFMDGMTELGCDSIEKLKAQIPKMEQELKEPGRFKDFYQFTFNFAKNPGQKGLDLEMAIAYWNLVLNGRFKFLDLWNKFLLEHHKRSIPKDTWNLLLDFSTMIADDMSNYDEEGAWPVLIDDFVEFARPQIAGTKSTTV
T1 sequence (P61081 whole entry, further chain, the tested form may be a part): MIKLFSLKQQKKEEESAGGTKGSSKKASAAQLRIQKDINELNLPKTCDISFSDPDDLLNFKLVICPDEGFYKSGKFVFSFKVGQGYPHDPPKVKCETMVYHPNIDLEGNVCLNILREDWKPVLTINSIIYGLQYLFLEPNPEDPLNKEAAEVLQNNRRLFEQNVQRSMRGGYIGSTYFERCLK
Sequence of Cullin-4B (Homo sapiens) (Q13620 whole entry): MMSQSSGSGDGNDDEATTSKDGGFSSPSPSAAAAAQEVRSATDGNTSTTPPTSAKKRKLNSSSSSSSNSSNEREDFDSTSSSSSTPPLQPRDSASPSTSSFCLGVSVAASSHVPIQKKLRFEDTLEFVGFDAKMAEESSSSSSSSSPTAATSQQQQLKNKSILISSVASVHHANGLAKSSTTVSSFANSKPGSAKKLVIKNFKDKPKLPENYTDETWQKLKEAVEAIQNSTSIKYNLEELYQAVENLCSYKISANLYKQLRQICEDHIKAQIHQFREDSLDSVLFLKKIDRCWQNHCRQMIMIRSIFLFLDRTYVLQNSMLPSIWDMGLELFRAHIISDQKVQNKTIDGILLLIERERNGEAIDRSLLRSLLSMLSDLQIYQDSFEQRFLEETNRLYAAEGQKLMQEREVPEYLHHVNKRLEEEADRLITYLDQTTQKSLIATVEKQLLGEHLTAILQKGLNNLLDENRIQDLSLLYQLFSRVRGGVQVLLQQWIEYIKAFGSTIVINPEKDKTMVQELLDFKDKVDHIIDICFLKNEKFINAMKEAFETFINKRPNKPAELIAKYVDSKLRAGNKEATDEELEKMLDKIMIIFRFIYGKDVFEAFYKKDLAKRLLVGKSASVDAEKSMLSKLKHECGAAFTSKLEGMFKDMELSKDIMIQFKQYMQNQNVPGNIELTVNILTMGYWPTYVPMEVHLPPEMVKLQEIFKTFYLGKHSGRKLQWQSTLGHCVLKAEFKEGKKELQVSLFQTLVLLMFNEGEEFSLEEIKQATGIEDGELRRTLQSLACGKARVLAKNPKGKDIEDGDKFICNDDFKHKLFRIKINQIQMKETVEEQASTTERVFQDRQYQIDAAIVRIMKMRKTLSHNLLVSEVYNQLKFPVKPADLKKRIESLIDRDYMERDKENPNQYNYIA
Sequence of Cullin-1 (Homo sapiens) (Q13616 whole entry): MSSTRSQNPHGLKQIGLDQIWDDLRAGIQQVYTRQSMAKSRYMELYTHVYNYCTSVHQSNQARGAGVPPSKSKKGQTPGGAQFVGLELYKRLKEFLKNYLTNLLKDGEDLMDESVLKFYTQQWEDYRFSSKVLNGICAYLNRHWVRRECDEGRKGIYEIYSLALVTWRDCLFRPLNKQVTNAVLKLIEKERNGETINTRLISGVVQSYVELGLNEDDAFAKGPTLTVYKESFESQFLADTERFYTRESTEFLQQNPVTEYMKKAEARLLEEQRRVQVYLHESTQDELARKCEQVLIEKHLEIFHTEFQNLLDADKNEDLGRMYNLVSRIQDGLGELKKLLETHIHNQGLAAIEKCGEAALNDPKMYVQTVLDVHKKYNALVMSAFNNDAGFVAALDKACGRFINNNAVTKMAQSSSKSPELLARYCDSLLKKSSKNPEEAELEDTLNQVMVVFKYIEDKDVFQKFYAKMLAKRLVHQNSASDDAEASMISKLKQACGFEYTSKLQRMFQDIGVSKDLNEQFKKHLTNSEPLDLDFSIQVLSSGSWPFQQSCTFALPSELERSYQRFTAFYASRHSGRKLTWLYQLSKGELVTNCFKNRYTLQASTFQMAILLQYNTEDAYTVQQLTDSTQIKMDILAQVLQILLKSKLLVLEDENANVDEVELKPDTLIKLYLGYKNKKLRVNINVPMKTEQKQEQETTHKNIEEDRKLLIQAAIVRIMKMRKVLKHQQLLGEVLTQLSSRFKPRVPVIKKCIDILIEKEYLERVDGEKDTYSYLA
Sequence of Cullin-4A (Homo sapiens) (Q13619 whole entry): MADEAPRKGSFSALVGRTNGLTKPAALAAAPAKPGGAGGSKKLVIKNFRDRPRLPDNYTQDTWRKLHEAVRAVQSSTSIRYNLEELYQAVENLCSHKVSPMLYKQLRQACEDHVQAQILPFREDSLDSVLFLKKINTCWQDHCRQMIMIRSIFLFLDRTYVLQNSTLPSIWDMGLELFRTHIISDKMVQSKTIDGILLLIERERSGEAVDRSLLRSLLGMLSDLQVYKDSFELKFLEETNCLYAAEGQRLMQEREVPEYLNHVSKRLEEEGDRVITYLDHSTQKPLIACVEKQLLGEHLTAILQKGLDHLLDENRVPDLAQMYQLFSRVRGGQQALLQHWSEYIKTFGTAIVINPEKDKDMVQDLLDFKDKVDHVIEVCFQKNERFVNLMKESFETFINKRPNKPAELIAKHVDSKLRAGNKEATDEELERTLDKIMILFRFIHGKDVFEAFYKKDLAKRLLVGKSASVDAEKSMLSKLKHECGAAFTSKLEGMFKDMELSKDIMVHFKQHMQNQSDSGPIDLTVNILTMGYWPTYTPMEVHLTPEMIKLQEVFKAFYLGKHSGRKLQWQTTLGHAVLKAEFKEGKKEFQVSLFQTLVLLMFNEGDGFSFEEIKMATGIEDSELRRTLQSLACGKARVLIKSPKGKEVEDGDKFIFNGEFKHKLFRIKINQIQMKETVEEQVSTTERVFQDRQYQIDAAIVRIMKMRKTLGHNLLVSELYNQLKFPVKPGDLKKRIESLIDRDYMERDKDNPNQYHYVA

SMILES: Cc1cc(Sc2nnnn2CCN(C)C)n2nc(SCc3csc4ccc(Cl)cc34)nc2n1
IC50 [1]: 4890 nM

SMILES: C=CCSc1nc2nc(C)cc(Sc3nnnn3CCN(C)C)n2n1
IC50 [1]: 137 nM

SMILES: NS(=O)(=O)OC[C@@H]1C[C@@H](n2ccc3c(N[C@H]4CCc5ccccc54)ncnc32)C[C@@H]1O
inhibition (Cullin-1 (Homo sapiens) [2]): Active
inhibition (Cullin-4A (Homo sapiens) [3]): Active
inhibition (Cullin-4B (Homo sapiens) [4]): Active
inhibition (MGC-803 [5]): Active
inhibition (Cullin-5 (Homo sapiens) [6]): Active
Activity (MGC-803 [7]): Active
Activity (MGC-803 [8]): Active
inhibition (MGC-803 [9]): Active
Activity (MGC-803 [10]): Active

SMILES: Cc1cc(Sc2nnnn2CCN(C)C)n2nc(SCc3ccccc3C(F)(F)F)nc2n1
IC50 [1]: 654 nM

SMILES: Cc1cc(Sc2nnnn2CCN(C)C)n2nc(SCC3CC3)nc2n1
IC50 [1]: 59 nM

SMILES: CN(C)CCn1nnnc1Sc1c2c(nc3ncnn13)CCC2
IC50 [1]: 61 nM

SMILES: Cc1cc(Sc2nnnn2CCN(C)C)n2nc(SCc3cccc(C(F)(F)F)c3)nc2n1
IC50 [1]: 1080 nM

SMILES: CCCSc1nc2nc(C)cc(Sc3nnnn3CCN(C)C)n2n1
IC50 [1]: 214 nM

SMILES: Cc1cc(Sc2nnnn2CCN(C)C)n2nc(SCc3ccc(Cl)c(F)c3)nc2n1
IC50 [1]: 17 nM

SMILES: CCCCN1CCC(N(Cc2ccccc2)C(=O)Nc2ccc(Cl)c(Cl)c2)CC1
Activity (MGC-803 [11]): 0.2%
IC50 [12]: 60 nM
Activity (MGC-803 [13]): 0.5%
Activity (MGC-803 [14]): 0.7%

SMILES: COc1ccc(CSc2nc3nc(C)cc(Sc4nnnn4CCN(C)C)n3n2)cc1
IC50 [1]: 28 nM

SMILES: Cc1cc(Sc2nnnn2CCN(C)C)n2nc(SC(C)C)nc2n1
IC50 [1]: 268 nM

SMILES: CCC(=O)N[C@@H](Cc1nc2ccc(C(C)C)cc2s1)C(=O)N[C@H](CNC(=O)CCN1CCOCC1)C1CCCCC1
inhibition (MGC-803 [15]): inactive
inhibition (Cullin-5 (Homo sapiens) [16]): inactive
inhibition (MGC-803 [17]): Dose-Dependent Effect
Activity (MGC-803 [18]): 1.3%
inhibition (Cullin-1 (Homo sapiens) [19]): inactive
Activity (MGC-803 [20]): 0.7%
Activity (MGC-803 [21]): Active
Activity (MGC-803 [22]): 1.3%
inhibition (Cullin-4B (Homo sapiens) [23]): inactive
inhibition (Cullin-4A (Homo sapiens) [24]): inactive

SMILES: COCCOc1cc2ncnc(Sc3nnnn3CCN(C)C)c2cc1OCCOC
IC50 [1]: > 50000 nM

SMILES: Cc1cc(Sc2nnnn2CCN(C)C)n2nc(SCc3ccc(F)c(Cl)c3)nc2n1
IC50 [1]: 22 nM

Continued, values first:

IC50 [1]: 15800 nM
SMILES: c1ccc(-c2cc(Sc3nnnn3-c3ccccc3)n3ncnc3n2)cc1

IC50 [1]: 3880 nM
SMILES: Oc1ccc(-n2nnnc2Sc2cc(-c3ccccc3)nc3ncnn23)cc1

IC50 [1]: 352 nM
SMILES: CCc1cc(Sc2nnnn2CCN(C)C)n2nc(SCc3ccccc3)nc2n1

IC50 [1]: 706 nM
SMILES: CCc1cc(Sc2nnnn2CCN(C)C)n2ncnc2n1

IC50 [1]: 290 nM
SMILES: CN(C)CCn1nnnc1Sc1cc(-c2ccccc2)nc2nc(SCc3ccccc3)nn12

IC50 [1]: 5820 nM
SMILES: Cn1nnnc1Sc1cc(-c2ccccc2)nc2ncnn12

IC50 [1]: 1360 nM
SMILES: CC(C)c1cc(Sc2nnnn2CCN(C)C)n2ncnc2n1

IC50 [1]: 824 nM
SMILES: Cc1cc(Sc2nnnn2CCN(C)C)n2nc(SCc3ccccc3Br)nc2n1
